From paper PMC4752335 (European journal of medicinal chemistry, 2015)

What was measured:
[1] = system: mouse models of IBD; conditions: cited from earlier work
[2] = system: FAAH and COX; conditions: mice; cited from earlier work
[3] = system: panel of >90 biologically relevant receptors, enzymes and ion channels; conditions: cited from earlier work
[4] = target: T1, ovine COX-1 (Ovis aries, UniProt P05979); assay: In vitro COX assay; assay type: biochemical; conditions: for decrease in potency toward COX-1: compared to 10r; for increase in potency toward COX-1: compared to 10a
T1 sequence (P05979 25-600): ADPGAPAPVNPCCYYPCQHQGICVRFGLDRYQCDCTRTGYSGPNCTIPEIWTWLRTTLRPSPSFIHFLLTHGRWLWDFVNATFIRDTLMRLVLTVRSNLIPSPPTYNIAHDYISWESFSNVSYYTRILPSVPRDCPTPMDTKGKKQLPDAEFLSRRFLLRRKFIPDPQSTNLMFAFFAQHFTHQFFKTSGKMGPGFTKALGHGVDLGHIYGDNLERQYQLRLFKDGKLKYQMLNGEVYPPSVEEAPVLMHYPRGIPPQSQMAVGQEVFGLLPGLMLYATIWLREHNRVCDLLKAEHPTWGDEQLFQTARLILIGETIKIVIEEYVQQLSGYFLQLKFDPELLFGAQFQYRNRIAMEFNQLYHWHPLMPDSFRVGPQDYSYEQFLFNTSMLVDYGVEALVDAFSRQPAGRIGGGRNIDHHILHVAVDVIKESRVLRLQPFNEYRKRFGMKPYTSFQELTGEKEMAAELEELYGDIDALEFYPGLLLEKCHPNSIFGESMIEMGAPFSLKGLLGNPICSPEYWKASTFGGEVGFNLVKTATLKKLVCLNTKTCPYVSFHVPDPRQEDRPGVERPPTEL

[5] = target: T2, rat brain FAAH (Rattus norvegicus, UniProt P97612); assay: In vitro rat FAAH radiometric assay; assay type: biochemical
T2 sequence (P97612 1-579): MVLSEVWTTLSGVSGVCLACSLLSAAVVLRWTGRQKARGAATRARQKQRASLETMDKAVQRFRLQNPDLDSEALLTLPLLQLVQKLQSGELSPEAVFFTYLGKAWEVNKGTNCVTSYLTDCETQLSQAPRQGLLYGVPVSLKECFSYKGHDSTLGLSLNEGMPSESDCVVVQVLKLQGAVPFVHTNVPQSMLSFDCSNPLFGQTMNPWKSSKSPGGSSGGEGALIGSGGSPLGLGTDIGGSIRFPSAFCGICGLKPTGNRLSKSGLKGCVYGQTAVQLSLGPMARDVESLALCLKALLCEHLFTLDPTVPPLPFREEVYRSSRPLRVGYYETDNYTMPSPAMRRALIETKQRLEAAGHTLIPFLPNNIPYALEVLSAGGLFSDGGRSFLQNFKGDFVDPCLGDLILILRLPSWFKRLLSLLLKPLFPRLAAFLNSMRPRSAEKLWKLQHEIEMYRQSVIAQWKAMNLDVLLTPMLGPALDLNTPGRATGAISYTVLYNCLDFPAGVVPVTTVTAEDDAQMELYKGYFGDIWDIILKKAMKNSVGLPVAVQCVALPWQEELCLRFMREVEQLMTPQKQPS

[6] = target: T3, human recombinant COX-2 (Homo sapiens, UniProt P35354); assay: In vitro COX assay; assay type: biochemical; conditions: compared to 10r
T3 sequence (P35354 18-604): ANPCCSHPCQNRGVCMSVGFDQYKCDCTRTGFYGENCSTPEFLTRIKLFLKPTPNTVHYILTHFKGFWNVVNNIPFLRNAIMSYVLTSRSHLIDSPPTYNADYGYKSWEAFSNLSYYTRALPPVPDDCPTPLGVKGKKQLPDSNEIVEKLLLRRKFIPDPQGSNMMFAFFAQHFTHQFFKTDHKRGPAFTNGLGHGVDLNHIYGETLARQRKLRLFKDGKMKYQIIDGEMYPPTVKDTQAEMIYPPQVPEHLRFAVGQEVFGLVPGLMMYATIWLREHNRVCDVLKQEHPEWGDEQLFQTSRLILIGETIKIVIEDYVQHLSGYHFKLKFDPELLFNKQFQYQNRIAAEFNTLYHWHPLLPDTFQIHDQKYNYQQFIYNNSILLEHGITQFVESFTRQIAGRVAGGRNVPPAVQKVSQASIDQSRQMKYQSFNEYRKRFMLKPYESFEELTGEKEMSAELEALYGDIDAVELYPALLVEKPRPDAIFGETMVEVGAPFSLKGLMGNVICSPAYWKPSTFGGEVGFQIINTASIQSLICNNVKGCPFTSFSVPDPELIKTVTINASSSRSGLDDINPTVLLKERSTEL

[7] = system: panel of >90 biologically relevant receptors, enzymes and ion channels; assay: Off-target panel of >90 biologically relevant targets; conditions: Table S1
[8] = system: COX products (6-keto-PGF1α, TXB2) and FAAH substrate OEA in plasma; assay type: in vivo; conditions: mice, 1 mg/kg intravenous, 1 h, vs vehicle
How it was run: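 Mice, randomised in groups of 6 and handled blind, were decapitated under anaesthesia 1 h after a 1 mg/kg intravenous dose. Heparinised cardiac blood (0.3 mL) was spun at 2000×g for 30 min to give plasma. OEA was extracted with cold acetone containing [²H₄]-OEA and quantified by LC/MS (MRM) against a 1 nM–10 µM calibration curve. 6-keto-PGF1α and […] were measured by ELISA kit. Values are mean ± s.e.m. (n=6), compared with vehicle by two-tailed Student's t test.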

## CCCCCCNC(=O)Oc1cccc(-c2ccc(C(C)C(=O)O)cc2F)c1 (racemic) [Compound 10r, (±)-2-[3-fluoro-4-[3-(hexylcarbamoyloxy)phenyl]phenyl]propanoic acid]
[1]
  anti-inflammatory effects in mouse models of IBD: profound anti-inflammatory effects
[1]; mouse
  COX-dependent gastric toxicity: without causing COX-dependent gastric toxicity
[2]
  engagement of intended targets after oral administration: effectively engages its intended targets
[3]
  off-target activities on a panel of >90 biologically relevant targets: no off-target activities

## CCCCCCNC(=O)Oc1ccccc1-c1ccc(C(C)C(=O)O)cc1F (racemic) [Compound 15a, (±)-2-[3-fluoro-4-[2-(hexylcarbamoyloxy)phenyl]phenyl]propanoic acid]
[4]
  decrease in potency toward COX-1: 60 fold
[5]; compared to 10r
  decrease in potency toward FAAH: 70 fold

## CC(C(=O)O)c1ccc(-c2cccc(OC(=O)NCc3ccccc3)c2)c(F)c1 (racemic) [Compound 10j, (±)-2-[4-[3-(benzylcarbamoyloxy)phenyl]-3-fluoro-phenyl]propanoic acid]
[5]; compared to 10i
  increase in potency toward FAAH: 10 fold

## CCCCCCNC(=O)Oc1cccc(-c2ccc(CC(=O)O)cc2F)c1 [Compound 18b, 2-[3-fluoro-4-[3-(hexylcarbamoyloxy)phenyl]phenyl]acetic acid]
[4]
  decrease in potency toward COX-1: 180 fold
[5]; compared to 10r
  decrease in potency toward FAAH: 2 fold

## CCCCCCNC(=O)Oc1cccc(-c2ccc(C(C)C(=O)O)cc2C(F)(F)F)c1 (racemic) [Compound 29c, (±)-2-[4-[3-(hexylcarbamoyloxy)phenyl]-3-(trifluoromethyl)phenyl]propanoic acid]
[6]
  increase in potency toward COX-2: 2 fold
[5]; compared to 10r
  increase in potency toward FAAH: 6 fold

## CCCCCCNC(=O)Oc1cccc(-c2ccc(C(C)C(=O)O)cc2)c1 (racemic) [Compound 29e, (±)-2-[4-[3-(hexylcarbamoyloxy)phenyl]phenyl]propanoic acid]
[5]; compared to 10r
  increase in potency toward FAAH: 10 fold

## CCCCCCNC(=O)Oc1cccc(-c2ccc([C@H](C)C(=O)O)cc2F)c1 [(+)-10r, (+)-2-[3-fluoro-4-[3-(hexylcarbamoyloxy)phenyl]phenyl]propanoic acid]
[7]
  off-target activities on a panel of >90 biologically relevant receptors, enzymes (including NAAA) and ion channels: no off-target activities
[8]
  plasma level of 6-keto-PGF1α (stable metabolite of prostacyclin): lowered
  plasma level of TXB2 (stable metabolite of TXA2): lowered
  plasma level of the FAAH substrate OEA: increased

## CCCCCCNC(=O)Oc1cccc(-c2ccc(C(C)CO)cc2F)c1 (racemic) [Compound 12, (±)-[3-[2-fluoro-4-(2-hydroxy-1-methyl-ethyl)phenyl]phenyl] N-hexylcarbamate]
[4]
  decrease in potency toward COX-1: 100 fold
[5]; compared to 10r
  increase in potency toward FAAH: 10 fold

## CC(C(=O)O)c1ccc(-c2cccc(OC(=O)NCCC3CCCCC3)c2)c(F)c1 (racemic) [Compound 10f, (±)-2-[4-[3-(2-cyclohexylethylcarbamoyloxy)phenyl]-3-fluoro-phenyl]propanoic acid]
[4]
  increase in potency toward COX-1: 50 fold
[5]; compared to 10a
  increase in potency toward FAAH: 400 fold

## CC(C(=O)O)c1ccc(-c2cccc(OC(=O)NC3CCC3)c2)c(F)c1 (racemic) [Compound 10c, (±)-2-[4-[3-(cyclobutylcarbamoyloxy)phenyl]-3-fluoro-phenyl]propanoic acid]
[4]
  increase in potency toward COX-1: 10 fold
[5]; compared to 10a
  loss in potency against FAAH: 10 fold

## CCCCCCNC(=O)Oc1cccc(-c2ccc(C(=O)O)cc2F)c1 [Compound 21c, 3-fluoro-4-[3-(hexylcarbamoyloxy)phenyl]benzoic acid]
[5]; compared to 10r
  decrease in potency toward FAAH: 3 fold

## CC(C(=O)O)c1ccc(-c2cccc(OC(=O)NCC3CCCCC3)c2)c(F)c1 (racemic) [Compound 10e, (±)-2-[4-[3-(cyclohexylmethylcarbamoyloxy)phenyl]-3-fluoro-phenyl]propanoic acid]
[4]
  increase in potency toward COX-1: 10 fold
[5]; compared to 10a
  increase in potency toward FAAH: 23 fold
